Here are results for 16 molecules from ChEMBL document CHEMBL4152327, “Homopiperazine-rhodamine B adducts of triterpenoic acids are strong mitocans” (Eur J Med Chem, 2018).

One data set relates to SW-1736. As to the kind of experiment: Cytotoxicity against human SW1736 cells after 96 hrs by SRB assay. In kind it is functional, cell-based. The settings on record: SW-1736, 96 h. Summed up:
(§1)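 SRB assay; cells exposed to compound for 96 h. EC50 in µM averaged from three independent experiments, each in triplicate, with 95% confidence interval and mean ± standard mean error. Assay cut-off 30 µM.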
(In general: In SRB staining, fixed cells bind dye roughly in proportion to their protein.)

A further data set concerns A-375. As to the kind of experiment: Cytotoxicity against human A375 cells after 96 hrs by SRB assay. The format is functional, cell-based. The settings on record: A-375, 96 h. The method, boiled down: as §1
Another data set has as its system NIH3T3. As to the kind of experiment: Cytotoxicity against mouse NIH/3T3 cells after 96 hrs by SRB assay. The format is cell-based. The settings on record: NIH3T3, 96 h. Summed up: as §1
A further data set concerns MCF7. As to the kind of experiment: Cytotoxicity against human MCF7 cells after 96 hrs by SRB assay. In kind it is functional, cell-based. Particulars: MCF7, 96 h. The method, boiled down: as §1
Another data set concerns A2780. As to the kind of experiment: Cytotoxicity against human A2780 cells after 96 hrs by SRB assay. In kind it is functional, cell-based. Particulars: A2780, 96 h. The method, boiled down:
as §1

A further data set relates to HT-29. As to the kind of experiment: Cytotoxicity against human HT-29 cells after 96 hrs by SRB assay. In kind it is functional, cell-based. The settings on record: HT-29, 96 h. The method, boiled down:
as §1

Data set [1] can be described thus: Drug uptake in mitochondria of human A2780 cells at 100 nM after 24 hrs by rhodamine 123 staining-based fluorescence microscopic method. The format is ADME. Particulars: a2780, 24 h, 0.1 µM. The method, boiled down:
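A2780 cells, about 1·10^6 per 25 cm² flask, grown 24 h, then given fresh medium containing compound for 24 h (blank medium as control). Cells collected, centrifuged at 1200 rpm and 4 °C, washed in PBS, then mixed with Hoechst 33342/Rhodamine 123 solution (10 µg/ml). Incubated 30 min at 37 °C in the dark, washed, and viewed by epifluorescence microscopy.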

A short description of data set [2]: Selectivity index, ratio of EC50 for mouse NIH/3T3 cells to EC50 for human A2780 cells. In kind it is toxicity. The settings on record: NIH/3T3 cells and A2780 cells, read-out: Ratio EC50.

Structures are written as SMILES. Bounds are passed on as bounds.

On to `C=C(C)[C@@H]1CC[C@]2(C(=O)O)CC[C@]3(C)[C@H](CC[C@@H]4[C@@]5(C)CC[C@H](O)C(C)(C)[C@@H]5CC[C@]43C)[C@@H]12` [BETULINIC ACID], for which the EC50 (usually the concentration at which the effect is half-maximal) in the data set on SW-1736 was 18300 nM; in the data set on A-375, 17100 nM.
In the case of `CC(=O)O[C@H]1CC[C@]2(C)[C@H]3CC=C4[C@@H]5CC(C)(C)CC[C@]5(C(=O)N5CCCNCC5)CC[C@@]4(C)[C@]3(C)CC[C@H]2C1(C)C`, the EC50 in the data set with NIH3T3 is 1230 nM; in the data set on MCF7 it was 1500 nM; in the data set on A2780 it was 2310 nM; in the data set with HT-29, 1300 nM; in the data set with SW-1736 it was 3250 nM; in the data set on A-375, 2300 nM.
In the case of `CCN(CC)c1ccc2c(-c3ccccc3C(=O)N3CCCN(C(=O)[C@]45CC[C@@H](C)[C@H](C)[C@H]4C4=CC[C@@H]6[C@@]7(C)CC[C@H](OC(C)=O)C(C)(C)[C@@H]7CC[C@@]6(C)[C@]4(C)CC5)CC3)c3ccc(=[N+](CC)CC)cc-3oc2c1`, the EC50 with NIH3T3 stood at 140 nM; with MCF7, 30 nM; with A2780 it was 20 nM; in the data set with HT-29, 40 nM; in the data set with SW-1736, 40 nM; in the data set on A-375, 40 nM.
Regarding `CCN(CC)c1ccc2c(-c3ccccc3C(=O)O[C@H]3CC[C@@]4(C)[C@@H](CC[C@]5(C)[C@@H]4C(=O)C=C4[C@@H]6[C@@H](C)[C@H](C)CC[C@]6(C)CC[C@]45C)[C@@]3(C)C(=O)OCc3ccccc3)c3ccc(=[N+](CC)CC)cc-3oc2c1`, the EC50 is 1010 nM with NIH3T3; 1380 nM with MCF7; 1320 nM in the data set with A2780; 1710 nM in the data set with HT-29; 1520 nM in the data set with A-375.
As to `C[C@H]1[C@H](C)CC[C@]2(C)CC[C@]3(C)C(=CC(=O)[C@@H]4[C@@]5(C)CC[C@@H](O)[C@](C)(C(=O)OCc6ccccc6)[C@@H]5CC[C@]43C)[C@H]12`, the EC50 in the data set with NIH3T3 is greater than 30000 nM; in the data set with MCF7, 26400 nM; in the data set on A2780 it was 30100 nM; with HT-29, 28800 nM; in the data set with SW-1736 it was 24800 nM; in the data set on A-375 it was 24800 nM.
As to `CCN(CC)c1ccc2c(-c3ccccc3C(=O)N3CCCN(C(=O)[C@]4(C)[C@@H]5CC[C@]6(C)[C@H](C(=O)C=C7[C@@H]8[C@@H](C)[C@H](C)CC[C@]8(C)CC[C@]76C)[C@@]5(C)CC[C@H]4OC(C)=O)CC3)c3ccc(=[N+](CC)CC)cc-3oc2c1`, the EC50 came to 400 nM in the data set on NIH3T3; 390 nM in the data set with MCF7; 450 nM with A2780; 500 nM in the data set with HT-29; 510 nM in the data set with A-375.
Taken in the same sequence, the figures for `CCN(CC)c1ccc2c(-c3ccccc3C(=O)O[C@@H]3CC[C@@]4(C)[C@@H](CC[C@]5(C)[C@@H]4C(=O)C=C4[C@@H]6[C@@H](C)[C@H](C)CC[C@]6(C)CC[C@]45C)[C@@]3(C)C(=O)OC)c3ccc(=[N+](CC)CC)cc-3oc2c1` were 190 nM, 230 nM, 300 nM, 290 nM and 360 nM.
In the same order, the values of `CCN(CC)c1ccc2c(-c3ccccc3C(=O)O[C@H]3CC[C@@]4(C)[C@@H](CC[C@]5(C)[C@@H]4C(=O)C=C4[C@@H]6[C@@H](C)[C@H](C)CC[C@]6(C)CC[C@]45C)[C@@]3(C)C(=O)NCc3ccccc3)c3ccc(=[N+](CC)CC)cc-3oc2c1` are 400 nM, 490 nM, 530 nM, 550 nM and 590 nM.
On to `C[C@H]1[C@H](C)CC[C@]2(C)CC[C@]3(C)C(=CC(=O)[C@@H]4[C@@]5(C)CC[C@@H](O)[C@](C)(C(=O)NCc6ccccc6)[C@@H]5CC[C@]43C)[C@H]12`, for which the concentration giving a half-maximal response (EC50) with NIH3T3 amounted to 4900 nM; with MCF7 it was 7300 nM; in the data set with A2780, 10000 nM; in the data set with HT-29 it was 10700 nM; with A-375, 12800 nM.
With `CC(=O)O[C@@H]1CC[C@@]2(C)[C@@H](CC[C@]3(C)[C@@H]2C(=O)C=C2[C@@H]4[C@@H](C)[C@H](C)CC[C@]4(C)CC[C@]23C)[C@@]1(C)C(=O)N1CCCNCC1`, the EC50 came to 900 nM in the data set on NIH3T3; 2410 nM in the data set with MCF7; 2850 nM with A2780; 1990 nM with HT-29; 3210 nM in the data set on A-375.
For `CC(=O)O[C@@H]1CC[C@@]2(C)[C@@H](CC[C@]3(C)[C@@H]2C(=O)C=C2[C@@H]4[C@@H](C)[C@H](C)CC[C@]4(C)CC[C@]23C)[C@@]1(C)C(=O)NCc1ccccc1`, the EC50 in the data set on NIH3T3 was found to be 28100 nM; with MCF7, 9800 nM; in the data set on A2780, 10800 nM; in the data set with HT-29 it was 20200 nM; in the data set with A-375, 13700 nM.
For `C=C(C)[C@@H]1CC[C@]2(C(=O)N3CCCNCC3)CC[C@]3(C)[C@H](CC[C@@H]4[C@@]5(C)CC[C@H](OC(C)=O)C(C)(C)[C@@H]5CC[C@]43C)[C@@H]12`, the EC50 came out at 1050 nM in the data set on NIH3T3; 1520 nM in the data set on MCF7; 1610 nM in the data set with A2780; 1470 nM with HT-29; 1840 nM with SW-1736.
In the case of `CC(=O)O[C@H]1CC[C@]2(C)[C@H]3CC=C4[C@@H]5[C@@H](C)[C@H](C)CC[C@]5(C(=O)N5CCCNCC5)CC[C@@]4(C)[C@]3(C)CC[C@H]2C1(C)C`, the EC50 in the data set with NIH3T3 is 1810 nM; in the data set with MCF7, 1610 nM; in the data set on A2780, 2210 nM; with HT-29, 1880 nM; in the data set with A-375 it was 1950 nM.
As for `CC(=O)O[C@H]1CC[C@]2(C)[C@H]3C(=O)C=C4[C@@H]5C[C@@](C)(C(=O)N6CCCNCC6)CC[C@]5(C)CC[C@@]4(C)[C@]3(C)CC[C@H]2C1(C)C`, the EC50 with NIH3T3 amounted to 12300 nM; with MCF7 it was 10700 nM; with A2780, 12000 nM; in the data set on HT-29 it was 5110 nM; in the data set with SW-1736, 18700 nM; in the data set with A-375, 18700 nM.
With `CCN(CC)c1ccc2c(-c3ccccc3C(=O)N3CCCN(C(=O)[C@@]4(C)CC[C@]5(C)CC[C@]6(C)C(=CC(=O)[C@@H]7[C@@]8(C)CC[C@H](OC(C)=O)C(C)(C)[C@@H]8CC[C@]76C)[C@@H]5C4)CC3)c3ccc(=[N+](CC)CC)cc-3oc2c1`, the EC50 in the data set on NIH3T3 turned out to be 330 nM; in the data set with MCF7, 220 nM; in the data set on A2780, 220 nM; with HT-29 it was 280 nM; with SW-1736, 220 nM; in the data set on A-375, 760 nM.
On to `CCN(CC)c1ccc2c(-c3ccccc3C(=O)N3CCCN(C(=O)[C@]45CCC(C)(C)C[C@H]4C4=CC[C@@H]6[C@@]7(C)CC[C@H](OC(C)=O)C(C)(C)[C@@H]7CC[C@@]6(C)[C@]4(C)CC5)CC3)c3ccc(=[N+](CC)CC)cc-3oc2c1.[Cl-]`, for which the EC50 was 170 nM in the data set with NIH3T3; 30 nM in the data set with MCF7; 10 nM with A2780; 40 nM with HT-29; 30 nM in the data set on SW-1736; 30 nM in the data set with A-375. Also, the Drug uptake result in data set [1] is recorded as “Active”. The selectivity ratio in data set [2] was found to be 17.
